This is a sample that favours compounds with a hit; in the whole collection about 2% have one here.
L929 necroptosis = blocks zVAD induced death of L929 cells; L929 zVAD necroptosis rescue, ATP luminescence, 24 h; with zVAD 60 µM; viability rescue, % at 10 µM; 220,000 compounds, 0.38% hits;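 active means activation, scaled between plate controls, above about 75%, limit read from the data; inactive means activation under that limit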;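 further: 0% = zVAD with DMSO and 100% = DMSO alone without zVAD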
TbHK1 inh = T. brucei hexokinase 1 inhibition; recombinant TbHK1, G6PDH-coupled NADH A340; inhibition, % at 10 µM; 220,000 compounds, 0.11% hits;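 active means inhibition of 50% or more in the single-dose primary screen; inactive means inhibition below 50%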
TNF necrop inh = blocks TNF-alpha induced death of Jurkat FADD-/- cells. Jurkat FADD-/- TNF necroptosis rescue, ATP luminescence, 24 h; 0 = TNF only, 100 = no-TNF cells. activation (protection from cell death), % at 10 µM. 220,000 compounds, 0.068% hits. AID 463075;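 active means activation, meaning protection from cell death, of at least 50% relative to plate controls; inactive means activation below 50%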;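 further: necroptosis triggered by 40 ng/mL TNF-alpha added together with compound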
RBBP9 inhibitor = blocks human serine hydrolase RBBP9; AID 1515; recombinant RBBP9, FP-Rh probe fluorescence polarization; inhibition, % at 7.94 µM; 220,000 compounds, 0.2% hits;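 active means inhibition above the campaign mean of all tested compounds plus 3 SD, cut at about 14% in these data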;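 further: plate controls were DMSO wells with RBBP9 for no effect and wells lacking RBBP9 protein for full effect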
Target sequence (O75884 whole entry, looked up): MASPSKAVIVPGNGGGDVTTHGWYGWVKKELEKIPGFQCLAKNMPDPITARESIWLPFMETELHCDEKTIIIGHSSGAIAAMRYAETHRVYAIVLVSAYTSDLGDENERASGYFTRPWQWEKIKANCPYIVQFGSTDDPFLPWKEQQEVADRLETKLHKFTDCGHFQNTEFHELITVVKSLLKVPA
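Test system: recombinant human RBBP9. Quantity: 2.5 µM RBBP9 dispensing solution, before mixing. Detection: FP readout at 525/598 nm. Reagent: Serine-hydrolase probe FP-Rh, 375 nM pre-mixing. Measure: % inhibition. Control set: DMSO-treated enzyme wells and wells lacking RBBP9. Buffer or medium: Tris-NaCl-Pluronic buffer, pH 8.0. Times: preincubation 30 min plus labeling 45 min at 25 °C.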
PfM18AAP inh-1 = PfM18AAP enzyme inhibition | recombinant PfM18AAP, H-Glu-NHMec fluorogenic cleavage | inhibition, % at 7.35 µM | 290,000 compounds, 1.2% hits | AID 1822;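 active means inhibition above the campaign mean inhibition over all tested compounds plus 3 SD, cut at about 28% in these data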;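 further: 0% = plate median of test compound wells and 100% = 2 mM ZnCl2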
Lipid droplet = hepatic lipid droplet formation modulation | inhibition, % at 6.5 µM | AML12 mouse hepatocytes, oleate lipid droplets, BODIPY imaging | 240,000 compounds, 0.4% hits | AID 1656;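 active means lipid droplet intensity inhibited by at least 50%, with more than 500 cells counted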
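Assay system: AML12 hepatocytes (mouse); Probe or stimulus: oleic acid at 100 µM to induce lipid droplet formation; Dosing: compound at 6.5 µM only; Schedule: compound with oleate, overnight; Detection: fluorescence imaging, 20x objective, two fields per well; Measure: % inhibition of lipid droplet signal.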
PfM18AAP inh-2 = confirmation of Plasmodium falciparum M18 aspartyl aminopeptidase inhibitors | shares compounds with PfM18AAP inh-1 | recombinant PfM18AAP, H-Glu-NHMec fluorogenic cleavage | inhibition, % at 7.35 µM | 2,400 compounds, 28% hits | AID 2170;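 active means mean inhibition over replicate wells above the hit cutoff set for the earlier primary screen, cut at about 29% in these data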;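 further: 0% = median of test compound wells and 100% = 2 mM ZnCl2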
CTSL1 counter = Cathepsin L (human) inhibition, confirmation; purified cathepsin L1, Z-Leu-Arg-MCA fluorescence; shares compounds with PfM18AAP inh-1; AID 2178; 2,400 tested, under 10 active; inhibition, % at 5.96 µM;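 active means average inhibition across replicates above the hit cutoff set in the earlier primary screen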;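 further: 0% = median of test compound wells and 100% = Z-Phe-Ala-diazomethylketone 1 µM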
Target sequence (P07711 whole entry, looked up): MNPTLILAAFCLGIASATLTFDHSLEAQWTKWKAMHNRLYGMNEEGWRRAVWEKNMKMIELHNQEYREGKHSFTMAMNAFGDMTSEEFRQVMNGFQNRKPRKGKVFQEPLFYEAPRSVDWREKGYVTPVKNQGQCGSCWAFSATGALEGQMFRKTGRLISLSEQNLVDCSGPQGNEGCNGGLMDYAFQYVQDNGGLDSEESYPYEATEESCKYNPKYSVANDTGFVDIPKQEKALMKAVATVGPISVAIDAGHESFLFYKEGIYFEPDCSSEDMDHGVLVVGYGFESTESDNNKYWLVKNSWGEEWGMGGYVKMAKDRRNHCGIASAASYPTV
An asterisk follows results filed as active; . = not tested or not shown.

SMILES | L929 necroptosis | TbHK1 inh | TNF necrop inh | RBBP9 inhibitor | PfM18AAP inh-1 | Lipid droplet | PfM18AAP inh-2 | CTSL1 counter
Cc1sc(NC(=O)C2CCCO2)c(C(N)=O)c1C (stereo unspecified) | 1 | 1 | 0 | -9 | 37* | 0 | -22 | 0
O=C(CN1CCc2cc3c(cc2C1)OCCCO3)Nc1cccc([N+](=O)[O-])c1 | . | . | . | . | 35* | -2 | 1 | 0
O=C1/C(=C\c2ccccn2)SC(=S)N1c1ccc(S(=O)(=O)Nc2nccs2)cc1 | 3 | -9 | 0 | 0 | 36* | -1 | -21 | 1
CN(C)c1ccc(N=Cc2cccn2C)cc1 | . | . | . | . | 58* | 20 | -24 | -4
N#CC1=C2SCN(Cc3ccco3)CN2C(=O)CC1c1ccc(Cl)cc1 (stereo unspecified) | 0 | -2 | 0 | 3 | 27 | . | . | .
CN(C)/N=C/c1ccc([N+](=O)[O-])cc1[N+](=O)[O-] | 0 | -2 | -1 | -1 | 34* | -24 | -20 | 2
Cc1cc(C)n2c(=S)[nH]nc2n1 | 0 | -14 | -2 | 13 | 81* | . | 72* | 2
S=c1[nH]c(-c2ccccc2)cn1/N=C/c1cccnc1 | 0 | 0 | 2 | -11 | 62* | -2 | 57* | -4
Nc1c(S(=O)(=O)c2cccc(Cl)c2)c2nc3ccccc3nc2n1/N=C/c1ccc(O)c(O)c1 | 0 | -14 | -17 | -5 | 44* | . | 12 | -4
CCN(C(=O)Nc1cccc(Cl)c1)c1ccccc1 | . | . | . | . | -2 | . | . | .
CCOC(=O)N1CCc2c(sc(N)c2C#N)C1 | 0 | 7 | 1 | -4 | 39* | -5 | -43 | 6
CC1(C)CC(=O)C(C(=S)Nc2ccccc2)=C(NC2CC(C)(C)NC(C)(C)C2)C1 | 2 | -13 | 4 | -5 | 47* | 2 | -48 | 3
O=S(=O)(NNc1ccc(F)cc1F)c1cccc(Cl)c1 | . | . | . | . | 36* | 0 | -234 | 0
O=[N+]([O-])c1cc(Cl)cc(/C=N/Nc2nc3ccccc3s2)c1O | 11 | -4 | -1 | 1 | 6 | 6 | . | .
Cc1ccc(N2NC(C)(c3cccs3)NC2=S)cc1 (stereo unspecified) | -1 | 17 | 0 | -9 | 1 | -8 | . | .
COC(=O)Cc1ccc(NC(=O)c2ccc(Br)o2)cc1 | -1 | 5 | -1 | -5 | 4 | -5 | . | .
Cc1csc(NC(=O)C(NC(=O)c2ccccc2F)C(C)C)n1 (stereo unspecified) | -1 | -1 | 0 | -2 | 0 | -9 | . | .
COc1ccc(N2C(=O)C(CC(N)=O)N(NC(=O)CCc3ccccc3)C2=O)cc1 (stereo unspecified) | 11 | -3 | 0 | 2 | 1 | -24 | . | .
O=C1c2ccccc2C(=O)N1CSc1ncccn1 | 2 | 4 | 0 | -11 | 46* | . | -58 | 2
N#Cc1c(-c2ccccc2)[nH]c(=S)[nH]c1=O | 1 | -48 | 0 | -4 | 34* | 4 | -22 | -1
CC(Oc1ccc2ccc(=O)oc2c1)C(=O)NC1CC(C)(C)NC(C)(C)C1 (stereo unspecified) | . | . | . | . | -4 | -7 | . | .
CCCCn1cc(S(=O)(=O)c2ccccc2)c(=O)c2cc(C)ccc21 | . | . | . | . | 1 | -6 | . | .
CCCCCCOc1ccc(C(=O)n2cnc(N)n2)cc1 | 1 | -2 | 0 | -8 | 44* | 2 | 41* | -1
O=C(Nc1ccccn1)c1ccc(Cl)s1 | . | . | . | . | -6 | 3 | . | .
Cc1ccc(-c2nn[nH]n2)o1 | 1 | -3 | 0 | 8 | 76* | . | 54* | 0
SMILES | L929 necroptosis | TbHK1 inh | TNF necrop inh | RBBP9 inhibitor | PfM18AAP inh-1 | Lipid droplet | PfM18AAP inh-2 | CTSL1 counter
CCCN1CCN(C(=S)NCc2ccc(Cl)cc2)CC1 | 1 | 1 | 2 | -2 | -2 | 2 | . | .
Cc1nnc(N/N=C/c2ccc([N+](=O)[O-])cc2)n1N | 0 | -25 | -2 | -5 | 15 | 18 | . | .
CN1C(=O)[C@H]2[C@@H](C3CC3)N3C(=O)CN(CCO)C(=O)[C@@]3(Cc3ccccc3)[C@H]2C1=O | . | . | . | . | -2 | 3 | . | .
NNc1nccc(Nc2ccccc2C(=O)O)n1 | 1 | -6 | 1 | -5 | 43* | -2 | 26 | 3
CCN(C(=O)c1cc2c(C)nc3ccccc3c2o1)c1cc(Cl)ccc1OC | 0 | -14 | -2 | -6 | -13 | 19 | . | .
O=C(C/C=N\OCc1ccc([N+](=O)[O-])cc1)Nc1ccc(Cl)cc1 | 3 | -3 | 1 | -1 | -14 | 22 | . | .

Assay outcomes as filed in PubChem.
